Measured values as given in ChEMBL document CHEMBL1122934, “Angiotensin-converting enzyme inhibitors. New orally active antihypertensive (mercaptoalkanoyl)- and [(acylthio)alkanoyl]glycine derivatives” (J Med Chem, 1985).

What was measured:
[1] = biological target: T1, Angiotensin-converting enzyme (Oryctolagus cuniculus, UniProt P12822); assay: In vitro inhibitory activity against rabbit lung Angiotensin I converting enzyme at pH 8.3
T1 sequence (P12822 whole entry): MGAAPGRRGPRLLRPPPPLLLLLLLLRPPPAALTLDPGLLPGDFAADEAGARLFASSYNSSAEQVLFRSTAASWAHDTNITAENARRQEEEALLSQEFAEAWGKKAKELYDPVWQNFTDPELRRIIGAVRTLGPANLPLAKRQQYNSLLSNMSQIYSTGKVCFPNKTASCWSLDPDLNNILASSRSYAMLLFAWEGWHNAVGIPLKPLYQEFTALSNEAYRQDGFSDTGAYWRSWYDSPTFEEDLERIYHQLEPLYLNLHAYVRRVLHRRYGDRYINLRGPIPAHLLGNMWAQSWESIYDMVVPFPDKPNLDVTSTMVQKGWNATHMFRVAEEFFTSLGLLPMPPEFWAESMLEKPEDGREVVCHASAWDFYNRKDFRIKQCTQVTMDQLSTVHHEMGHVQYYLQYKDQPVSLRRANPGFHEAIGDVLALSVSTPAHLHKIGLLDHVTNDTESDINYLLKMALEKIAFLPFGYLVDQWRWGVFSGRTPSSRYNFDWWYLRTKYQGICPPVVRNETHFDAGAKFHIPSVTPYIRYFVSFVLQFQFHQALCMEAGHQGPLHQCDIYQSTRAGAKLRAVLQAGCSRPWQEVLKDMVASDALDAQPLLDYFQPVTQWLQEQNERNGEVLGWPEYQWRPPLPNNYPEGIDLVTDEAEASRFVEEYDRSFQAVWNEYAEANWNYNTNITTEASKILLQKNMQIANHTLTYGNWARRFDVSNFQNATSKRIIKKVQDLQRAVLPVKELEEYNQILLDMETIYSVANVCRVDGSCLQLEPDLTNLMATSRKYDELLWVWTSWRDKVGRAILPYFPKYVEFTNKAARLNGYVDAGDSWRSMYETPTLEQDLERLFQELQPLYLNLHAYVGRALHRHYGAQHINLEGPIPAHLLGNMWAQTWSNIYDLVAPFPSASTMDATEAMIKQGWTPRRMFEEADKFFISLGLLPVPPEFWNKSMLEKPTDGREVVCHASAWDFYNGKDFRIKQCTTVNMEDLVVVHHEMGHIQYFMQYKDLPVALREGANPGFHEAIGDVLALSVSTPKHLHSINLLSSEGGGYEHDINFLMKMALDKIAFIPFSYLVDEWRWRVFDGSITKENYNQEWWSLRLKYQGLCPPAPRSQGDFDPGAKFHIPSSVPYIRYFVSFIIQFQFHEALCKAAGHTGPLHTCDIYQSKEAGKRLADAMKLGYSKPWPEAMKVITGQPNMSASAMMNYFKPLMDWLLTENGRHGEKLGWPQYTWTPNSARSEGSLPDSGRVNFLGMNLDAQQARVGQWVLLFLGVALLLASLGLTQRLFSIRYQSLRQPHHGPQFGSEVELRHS

Canis familiaris = assay: Peroral dose required to inhibit angiotensin I induced vasopressor response in normotensive conscious dogs; format: functional; conditions: Canis lupus familiaris, po; read-out: ID50 (the source's name)
Method in brief: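 Six conscious normotensive dogs; pressor response to angiotensin I 0.25 μg/kg iv. Inhibitor given orally at 0.01–1 mg/kg, vehicle 0.3 M KH₂PO₄ buffer, weekly intervals in a three-way crossover with vehicle control.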

[2] = biological target: T2, Angiotensin-converting enzyme (Rattus norvegicus) (UniProt P47820); assay: Peroral dose required to inhibit angiotensin I induced vasopressor response in normotensive conscious rats; format: functional
T2 sequence (whole entry): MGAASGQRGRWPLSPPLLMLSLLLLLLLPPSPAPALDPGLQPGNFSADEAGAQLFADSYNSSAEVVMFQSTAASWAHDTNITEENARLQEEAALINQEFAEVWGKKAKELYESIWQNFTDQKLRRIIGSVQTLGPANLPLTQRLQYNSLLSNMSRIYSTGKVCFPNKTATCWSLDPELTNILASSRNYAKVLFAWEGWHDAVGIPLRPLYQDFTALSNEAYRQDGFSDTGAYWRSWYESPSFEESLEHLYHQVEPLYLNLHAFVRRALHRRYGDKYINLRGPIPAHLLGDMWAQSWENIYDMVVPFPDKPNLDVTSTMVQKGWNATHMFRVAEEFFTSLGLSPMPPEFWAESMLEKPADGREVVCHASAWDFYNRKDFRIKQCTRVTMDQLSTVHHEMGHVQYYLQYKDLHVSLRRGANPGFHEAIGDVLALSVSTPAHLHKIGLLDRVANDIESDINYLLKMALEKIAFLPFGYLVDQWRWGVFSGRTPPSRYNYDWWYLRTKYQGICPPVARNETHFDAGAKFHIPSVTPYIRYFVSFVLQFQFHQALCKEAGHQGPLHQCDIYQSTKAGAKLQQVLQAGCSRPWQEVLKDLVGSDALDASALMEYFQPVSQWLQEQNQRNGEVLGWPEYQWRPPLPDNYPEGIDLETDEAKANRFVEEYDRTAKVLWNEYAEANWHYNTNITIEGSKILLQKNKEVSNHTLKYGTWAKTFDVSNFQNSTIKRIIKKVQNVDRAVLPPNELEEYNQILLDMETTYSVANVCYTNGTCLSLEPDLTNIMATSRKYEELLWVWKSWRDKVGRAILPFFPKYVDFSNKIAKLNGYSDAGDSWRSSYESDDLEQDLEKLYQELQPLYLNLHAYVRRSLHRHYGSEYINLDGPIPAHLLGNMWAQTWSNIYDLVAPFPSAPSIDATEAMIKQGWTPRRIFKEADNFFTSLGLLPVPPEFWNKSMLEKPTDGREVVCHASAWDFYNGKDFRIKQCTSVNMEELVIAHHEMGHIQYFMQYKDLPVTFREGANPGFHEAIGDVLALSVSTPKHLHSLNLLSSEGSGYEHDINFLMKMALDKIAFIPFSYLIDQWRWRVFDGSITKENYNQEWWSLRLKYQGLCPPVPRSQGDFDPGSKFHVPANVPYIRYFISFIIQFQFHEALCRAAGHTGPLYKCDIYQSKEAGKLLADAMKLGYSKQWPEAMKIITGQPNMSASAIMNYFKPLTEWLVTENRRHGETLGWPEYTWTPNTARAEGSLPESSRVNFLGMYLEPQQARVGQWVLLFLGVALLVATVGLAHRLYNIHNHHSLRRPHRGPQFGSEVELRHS
Method in brief: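 Male normotensive rats with aortic and vena caval catheters, used ≥6 days later while restrained; angiotensins I and II 0.25 μg/kg iv every 10 min. One oral inhibitor dose in 0.5% gum tragacanth suspension; angiotensin I repeated every 10 min for ≥2 h. Maximum inhibition as % of initial response; ID50 from dose-response plot.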

| Compound | IC50 [1] [nM] | ED50 (Canis familiaris) [mg/kg] | ID50 [2] [mg/kg] |
| --- | --- | --- | --- |
| CC(=O)SCC(C)C(=O)N(CC(=O)O)c1cccc(F)c1 (centres undefined) | 51 |  |  |
| CCN(CC(=O)O)C(=O)C(C)CS (centres undefined) | 75 |  |  |
| CCOC(=O)[C@H](CCc1ccccc1)N[C@@H](C)C(=O)N1CCC[C@H]1C(=O)O |  | 0.1 | 0.08 |
| CC(S)C(=O)NCC(=O)O (centres undefined) [TIOPRONIN] | 1900 |  |  |
| CC(CS)C(=O)N(CC(=O)O)C1CC2CCC1C2 (centres undefined) | 32 |  | 0.1 |
| CC(=O)SCC(C)C(=O)N(CC(=O)O)c1ccc(C)cc1 (centres undefined) | 130 |  | 0.15 |
| COc1cccc(N(CC(=O)O)C(=O)C(C)CSC(C)=O)c1 (centres undefined) | 110 |  |  |
| CC(=O)SCC(C)C(=O)N(CC(=O)O)C[C@H]1CC2CC(C1C)C2(C)C (some centres undefined) | 140 |  |  |
| CC(CS)C(=O)N(CC(=O)O)Cc1ccco1 (centres undefined) | 170 |  |  |
| CC(CS)C(=O)N(CC(=O)O)C[C@H]1CC2CC(C1C)C2(C)C (some centres undefined) | 160 |  |  |
| CC(=O)SCC(C)C(=O)N(CC(=O)O)c1ccccc1C (centres undefined) | 550 |  |  |
| CC(=O)SCC(C)C(=O)N(C1CC1)C(C)C(=O)O (centres undefined) | 220 |  |  |
| Cc1ccc(N(CC(=O)O)C(=O)C(C)CS)cc1 (centres undefined) | 5 |  |  |
| CC(=O)SCC(C)C(=O)N(CC(=O)O)c1cccc(C)c1 (centres undefined) | 75 |  | 0.15 |
| CC(CS)C(=O)N(C1CC1)C(C)C(=O)O (centres undefined) | 79 |  |  |
| Cc1cc(C)cc(N(CC(=O)O)C(=O)C(C)CS)c1 (centres undefined) | 44 |  |  |
| CC(=O)SCC(C)C(=O)N(CC(=O)O)C(C)C (centres undefined) | 5900 |  |  |
| CC(=O)SCC(C)C(=O)N(CC(=O)O)C1CCCCCC1 (centres undefined) |  |  | 0.06 |
| CC(=O)SCC(C)C(=O)N(CC(=O)O)C1CCCC1 (centres undefined) | 82 |  | 0.15 |
| CC(=O)SCC(C)C(=O)N(CC(=O)O)c1ccc(F)cc1 (centres undefined) | 600 |  |  |
| CC(=O)SCC(C)C(=O)N(CC(=O)O)CC1CCCO1 (centres undefined) | 1900 |  |  |

| Compound | IC50 [1] [nM] | ED50 (Canis familiaris) [mg/kg] | ID50 [2] [mg/kg] |
| --- | --- | --- | --- |
| CC(CS)C(=O)NCC(=O)O (centres undefined) | 210 |  |  |
| CC(=O)SCC(C)C(=O)N(CC(=O)O)C1CC1 (centres undefined) | 540 |  | 0.2 |
| CC(=O)SCC(C)C(=O)N(CC(=O)O)C1CCCCC1 (centres undefined) | 270 |  |  |
| CC(CS)C(=O)N(C)CC(=O)O (centres undefined) | 130 |  |  |
| CC(CS)C(=O)N(CC(=O)O)C1CC1 (centres undefined) | 30 |  | 0.3 |
| CC(=O)SCC(C)C(=O)N(CC(=O)O)c1cc(C)cc(C)c1 (centres undefined) | 44 |  |  |
| CCN1CCCC1CN(CC(=O)O)C(=O)C(C)CS (centres undefined) | 640 |  |  |
| CC(=O)SCC(C)C(=O)N(CC(=O)O)c1ccccc1 (centres undefined) | 300 |  | 0.2 |
| CC(CS)C(=O)N(CC(=O)O)Cc1cccs1 (centres undefined) | 55 |  |  |
| CC(CS)C(=O)N(CC(=O)O)C1CCC1 (centres undefined) | 18 |  | 0.3 |
| C[C@H](CSC(=O)C(C)(C)C)C(=O)N(CC(=O)O)C1CCCC1 [PIVOPRIL] | 3600 | 0.17 | 0.058 |
| C[C@H](CS)C(=O)N1CCC[C@H]1C(=O)O [CAPTOPRIL] |  | 0.057 |  |
| CC(=O)SCC(C)C(=O)N(CC(=O)O)C1CCC1 (centres undefined) | 220 |  |  |
| CC(=O)SCC(C)C(=O)N(CC(=O)O)C1Cc2ccccc2C1 (centres undefined) | 340 |  |  |
| CC(=O)SCC(C)C(=O)N(CC(=O)O)C1CC2CCC1C2 (stereo in doubt; 30) [listing 1 of 2 here] | 20 |  |  |
| CC(=O)SCC(C)C(=O)N(CC(=O)O)C1CCC2CC1C2(C)C (centres undefined) | 45 |  |  |
| Cc1cccc(N(CC(=O)O)C(=O)C(C)CS)c1 (centres undefined) | 19 |  |  |
| CC(=O)SCC(C)C(=O)N(CC(=O)O)c1ccc(C(C)C)cc1 (centres undefined) | 60 |  |  |
| CC(CS)C(=O)N(CC(=O)O)CC1CC2CC(C1C)C2(C)C (centres undefined) | 440 |  |  |
| C#CCN(CC(=O)O)C(=O)C(C)CSC(C)=O (centres undefined) | 4500 |  |  |
| CC(=O)SCC(C)C(=O)N(CC(=O)O)Cc1ccco1 (centres undefined) | 700 |  |  |

| Compound | IC50 [1] [nM] | ED50 (Canis familiaris) [mg/kg] | ID50 [2] [mg/kg] |
| --- | --- | --- | --- |
| CC(CSC(=O)C(C)(C)C)C(=O)N(CC(=O)O)C1CCCC1 (centres undefined) | 3700 |  | 0.15 |
| CC(=O)SCC(C)C(=O)N(CC(=O)O)C1CC2CCC1C2 (stereo in doubt; 31) | 52 |  |  |
| CC(=O)SCC(C)C(=O)N(CC(=O)O)Cc1cccs1 (centres undefined) | 750 |  |  |
| C#CCN(CC(=O)O)C(=O)C(C)CS (centres undefined) | 270 |  |  |
| C[C@@H](CSC(=O)C(C)(C)C)C(=O)N(CC(=O)O)C1CCCC1 | > 100000 |  | 25 |
| CC(=O)SCC(C)C(=O)N(CC(=O)O)CC1CC2CC(C1C)C2(C)C (centres undefined) | 85 |  |  |
| CC(CS)C(=O)N(CC(=O)O)C1Cc2ccccc2C1 (centres undefined) |  |  | 0.15 |
| CC(CSC(=O)CC(C)(C)C)C(=O)N(CC(=O)O)C1CCCC1 (centres undefined) | 15000 |  | 1.2 |
| CC(CS)C(=O)N(CC(=O)O)C1CCCC1 (centres undefined) |  |  | 0.15 |
| CCCCc1ccc(N(CC(=O)O)C(=O)C(C)CSC(C)=O)cc1 (centres undefined) | 64 |  |  |
| CC(CS)C(=O)N(CC(=O)O)C1CCCCCC1 (centres undefined) |  |  | 0.05 |
| CC(=O)SCC(C)C(=O)N(CC(=O)O)c1ccc2c(c1)CCC2 (centres undefined) | 48 |  | 1.5 |
| CC(=O)SCC(C)C(=O)N(CC(=O)O)C1CC2CCC1C2 (stereo in doubt; 30) [listing 2 of 2 here] |  |  | 0.06 |
| CC(CS)C(=O)N(CC(=O)O)C(C)C (centres undefined) | 72 |  |  |
| CC(CS)C(=O)N(CC(=O)O)CC1CCCO1 (centres undefined) | 130 |  |  |
| Cc1ccccc1N(CC(=O)O)C(=O)C(C)CS (centres undefined) | 120 |  |  |
| CC(CS)C(=O)N(CC(=O)O)C1CCS(=O)(=O)C1 (centres undefined) | 280 |  |  |
| CSCCCN(CC(=O)O)C(=O)C(C)CSC(C)=O (centres undefined) | 900 |  | 1.5 |
| CSc1cccc(N(CC(=O)O)C(=O)C(C)CSC(C)=O)c1 (centres undefined) | 75 |  |  |
| CC(=O)SCC(C)C(=O)N(CC(=O)O)C1CCS(=O)(=O)C1 (centres undefined) | 280 |  |  |
| CC(CS)C(=O)N(CC(=O)O)C1CCCCC1 (centres undefined) |  |  | 0.1 |
